Here are results for two compounds from paper PMC3205354 (Chemistry & biology, 2011).

The target in test [1] is T1, FAPP1 PH domain (Homo sapiens, UniProt Q9HB20).
T1 sequence (Q9HB20 1-99): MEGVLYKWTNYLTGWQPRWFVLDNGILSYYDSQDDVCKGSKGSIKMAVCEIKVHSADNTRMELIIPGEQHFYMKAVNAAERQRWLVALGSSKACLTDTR
As to the kind of experiment: NMR 1H,15N HSQC titration. The format is binding. The following applies: read-out: Kd (NMR); 25 mM Bis-Tris, 150 mM NaCl, pH 6.5, 25°C. The method in brief: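 Human FAPP1 PH (aa 1–99), ¹⁵N-labeled, expressed in E. coli Rosetta (DE3) pLysS in ¹⁵NH₄Cl minimal medium (0.1 mM IPTG, room temperature, 6 hr). It was purified on Talon resin, His tag removed with thrombin, then size exclusion. HSQC spectra of 0.1–0.2 mM protein were recorded at 600 MHz with stepwise ligand addition. Normalized ¹H/¹⁵N shift changes were fitted against ligand and protein concentrations to give Kd.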

Test [2] deals with T1, FAPP1 PH domain. To be noted: 5 mol% in monolayer; ref He, et al., 2011; cited from earlier work.
For test [3], the target named is T1, FAPP1 PH domain. As to the kind of experiment: SPR equilibrium binding to lipid vesicles. The following applies: read-out: Kd (SPR); POPC/POPE/PI (75:20:5) liposomes; 10 mM HEPES (pH 7.4), 160 mM KCl, 25°C.
Test [4] concerns GST-fusion FAPP1 PH domain. As to the kind of experiment: Liposome binding assay. The following applies: SUVs of POPC, POPE, POPS and PI (50:20:15:15); 20 mM MOPS, 100 mM KCl, pH 7.0. Details: species or system human. The method in brief:
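GST-tagged FAPP1 PH expressed in E. coli BL21(DE3) and purified on glutathione Sepharose. Lipids dried from CHCl3:MeOH:H2O (65:25:4) were resuspended in MOPS/KCl buffer and extruded 19 times through a 1 µm membrane. Liposomes were pelleted at 25,000 × g for 20 min, resuspended, and incubated with protein (stock 1.7 µg/µl) for 1 hr at room temperature. They were re-pelleted, and pellet and supernatant were analysed by SDS-PAGE.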

Structures are written as SMILES.

One may read the Kd as the concentration at which binding is half-saturated. Consider `O=P(O)(O)OC1[C@@H](O)[C@@H](O)C(OP(=O)(O)O)[C@H](O)[C@H]1O` (stereo partly shown) [Ins(1,4)P2, inositol 1,4-bisphosphate], for which the Kd in test [1] amounted to 20 mM.

Take `CCCCCCCCCCCCCCCC(=O)OC[C@H](COP(=O)(O)O[C@H]1[C@H](O)[C@@H](O)[C@H](OP(=O)(O)O)[C@@H](O)[C@H]1O)OC(=O)CCCCCCCCCCCCCCC` [C16-PtdIns(4)P]: in test [2], the “surface pressure (πc)” value was 33 mN/m. Besides, the Kd in test [3] was 0.00046 mM. Besides, in test [4], the “partitioning of GST-FAPP1 PH between supernatant and pelleted SUVs” value was “half of the protein associated with SUVs”.
